{"source": "ChEMBL document CHEMBL1149114", "about": "“Countering cooperative effects in protease inhibitors using constrained beta-strand-mimicking templates in focused combinatorial libraries” (J Med Chem, 2004)", "data": [{"target": "T1, Human immunodeficiency virus type 1 protease (Human immunodeficiency virus 1, UniProt Q72874)", "experiment": "(§1) Tested for inhibition of synthetic HIV-1 protease by using fluorometric assay", "method_in_brief": "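Synthetic HIV-1 PR (SF2 isolate; C67B, C95B, Q7K, L33I mutations, B = L-α-aminobutyric acid) solubilized in 6 M Gu·HCl, refolded 60 min in phosphate pH 7.0/glycerol/BSA buffer. Continuous fluorimetric assay with 50 μM Abz-Thr-Ile-Nle-Phe(p-NO2)-Gln-Arg-NH2 in MES pH 6.5, 100 mM NaCl, 10% glycerol, I = 0.1 M, 37 °C, varying inhibitor. Ki from Dixon or Henderson plots; Km from Hanes plot.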", "units": {"Ki": "nM"}, "values": [{"compound": "CC[C@@H](C)[C@@H]1NC(=O)[C@@H](NC[C@@H](O)[C@H](Cc2ccccc2)NC(=O)[C@H](C(C)C)N2CCCC2=O)Cc2ccc(cc2)OCCCNC1=O", "Ki": 1}, {"compound": "CC[C@@H](C)[C@@H]1NC(=O)[C@@H](NC[C@@H](O)[C@H](Cc2ccccc2)NC(=O)[C@@H](NC(=O)[C@H](CC(C)C)NC(C)=O)C(C)C)Cc2ccc(cc2)OCCCNC1=O", "Ki": 0.6}, {"compound": "CC[C@@H](C)[C@@H]1NC(=O)[C@@H](NC[C@@H](O)[C@@H]2Cc3ccc(cc3)OCCCCC(=O)N[C@@H](C(C)C)C(=O)N2)Cc2ccc(cc2)OCCCNC1=O", "Ki": 5}, {"compound": "CC[C@@H](C)[C@@H]1NC(=O)[C@@H](NC[C@H](Cc2ccccc2)NC(=O)OC(C)(C)C)Cc2ccc(cc2)OCCCNC1=O", "Ki": 44}, {"compound": "CC[C@@H](C)[C@@H]1NC(=O)[C@@H](NC[C@@H](O)[C@H](Cc2ccccc2)NC(=O)OC(C)(C)C)Cc2ccc(cc2)OCCCNC1=O", "Ki": 4}, {"compound": "CC[C@@H](C)[C@@H]1NC(=O)[C@@H](NC[C@@H](O)[C@H](Cc2ccccc2)NC(=O)OC2CCOC2)Cc2ccc(cc2)OCCCNC1=O", "note": "(stereo not given in full)", "Ki": 4}, {"compound": "CC[C@@H](C)[C@@H]1NC(=O)[C@@H](NC[C@@H](O)[C@H](Cc2ccccc2)NC(=O)c2cccc(C)c2)Cc2ccc(cc2)OCCCNC1=O", "Ki": 15}, {"compound": "CC(C)CCN(C[C@@H](O)[C@@H]1Cc2ccc(cc2)OCCCCC(=O)N[C@@H](C(C)C)C(=O)N1)S(=O)(=O)c1ccccc1", "Ki": 0.4}, {"compound": "CC(C)CCN(C[C@@H](O)[C@@H]1Cc2ccc(cc2)OCCCCCC(=O)N[C@@H](C(C)C)C(=O)N1)S(=O)(=O)c1ccccc1", "Ki": 1.6}, {"compound": "CC[C@H](C)[C@H](NC(=O)[C@@H](NC(=O)[C@@H]1CCCN1)C(C)C)C(=O)NCC(O)C1Cc2ccc(cc2)OCCCC(=O)NC(CC(N)=O)C(=O)N1", "note": "(stereo not given in full)", "Ki": 12}, {"compound": "CC(C)(C)N(CC(O)C1Cc2ccc(cc2)OCCCC(=O)NC(CC(N)=O)C(=O)N1)C(=O)C1CCCCN1", "note": "(stereo not given)", "Ki": 12}, {"compound": "CC(C)CCN(C[C@@H](O)[C@@H]1Cc2ccc(cc2)OCCCC(=O)N[C@@H](C(N)=O)C(=O)N1)S(=O)(=O)c1ccccc1", "Ki": 1}]}, {"target": "T1, Human immunodeficiency virus type 1 protease", "experiment": "as §1", "units": {"Ki": "nM"}, "values": [{"compound": "CC(C)[C@@H]1NC(=O)CCCCCOc2ccc(cc2)C[C@@H]([C@H](O)CN(C2CCCC2)S(=O)(=O)c2ccc(N)cc2)NC1=O", "Ki": 3}, {"compound": "CC(C)CCN(C[C@@H](O)[C@@H]1Cc2ccc(cc2)OCCCCCC(=O)N[C@@H](C(C)C)C(=O)N1)NC(=O)NCc1ccccc1", "Ki": 314}, {"compound": "CCCCCCN(C[C@@H](O)[C@@H]1Cc2ccc(cc2)OCCCCCC(=O)N[C@@H](C(C)C)C(=O)N1)S(=O)(=O)c1ccc(N)cc1", "Ki": 14}, {"compound": "CCC(C)N(C[C@@H](O)[C@@H]1Cc2ccc(cc2)OCCCCCC(=O)N[C@@H](C(C)C)C(=O)N1)S(=O)(=O)c1ccc(N)cc1", "note": "(stereo not given in full)", "Ki": 2}, {"compound": "CC(C)CCN(C[C@@H](O)[C@@H]1Cc2ccc(cc2)OCCCCCC(=O)N[C@@H](C(C)C)C(=O)N1)NC(=O)NC1CCCCC1", "Ki": 207}, {"compound": "CC(C)CCN(C[C@@H](O)[C@@H]1Cc2ccc(cc2)OCCCCCC(=O)N[C@@H](C(C)C)C(=O)N1)S(=O)(=O)c1ccc2ccccc2c1", "Ki": 1}, {"compound": "CC(C)CCN(C[C@@H](O)[C@@H]1Cc2ccc(cc2)OCCCCCC(=O)N[C@@H](C(C)C)C(=O)N1)S(=O)(=O)c1c(C(C)C)cc(C(C)C)cc1C(C)C", "Ki": 4700}, {"compound": "CC(C)[C@@H]1NC(=O)CCCCCOc2ccc(cc2)C[C@@H]([C@H](O)CN(CCCCCC(=O)O)S(=O)(=O)c2ccc(N)cc2)NC1=O", "Ki": 60}, {"compound": "CC(C)[C@@H]1NC(=O)CCCCCOc2ccc(cc2)C[C@@H]([C@H](O)CN(CCc2ccccc2)S(=O)(=O)c2ccc(N)cc2)NC1=O", "Ki": 8}, {"compound": "CC(=O)Nc1ccc(S(=O)(=O)N(CCC(C)C)C[C@@H](O)[C@@H]2Cc3ccc(cc3)OCCCCCC(=O)N[C@@H](C(C)C)C(=O)N2)cc1", "Ki": 10}, {"compound": "COc1ccc(CCN(C[C@@H](O)[C@@H]2Cc3ccc(cc3)OCCCCCC(=O)N[C@@H](C(C)C)C(=O)N2)S(=O)(=O)c2ccc(N)cc2)cc1", "Ki": 3}, {"compound": "CC(C)CCN(C[C@@H](O)[C@@H]1Cc2ccc(cc2)OCCCCCC(=O)N[C@@H](C(C)C)C(=O)N1)S(=O)(=O)c1cccc([N+](=O)[O-])c1", "Ki": 145}, {"compound": "CC(C)CCN(C[C@@H](O)[C@@H]1Cc2ccc(cc2)OCCCCCC(=O)N[C@@H](C(C)C)C(=O)N1)S(=O)(=O)c1cccc2cccnc12", "Ki": 295}]}]}
